Test results from ChEMBL document CHEMBL1145884, “Synthesis and biological activity of novel 1beta-methylcarbapenems with oxyiminopyrrolidinylamide moiety” (2003).
≈ marks a conversion by molar mass, not a printed value.

Assays:
[1] = test system: Klebsiella aerogenes; test: Antibacterial activity against Klebsiella aerogenes 1522E; assay type: functional
Procedure, shortened: (§1)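 MIC was determined by agar dilution on Mueller–Hinton medium.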

[2] = test system: Escherichia coli; test: Antibacterial activity against Escherichia coli 078; assay type: functional; procedure, shortened: as §1
[3] = test system: Pseudomonas aeruginosa; test: Antibacterial activity against Pseudomonas aeruginosa 9027; assay type: functional; procedure, shortened: as §1
[4] = test system: Pseudomonas aeruginosa; test: Antibacterial activity against Pseudomonas aeruginosa 1592E
[5] = test system: Escherichia coli; test: Antibacterial activity against Escherichia coli 1507E; assay type: functional; procedure, shortened: as §1
[6] = test system: Pseudomonas aeruginosa; test: Antibacterial activity against Pseudomonas aeruginosa 1771M; assay type: functional; procedure, shortened: as §1
[7] = test system: Enterobacter cloacae; test: Antibacterial activity against Enterobacter cloacae 1321E; assay type: functional; procedure, shortened: as §1
[8] = test system: Salmonella typhimurium; test: Antibacterial activity against Salmonella Typhimurium; assay type: functional, Salmonella enterica subsp. enterica serovar Typhimurium; settings: Salmonella enterica; procedure, shortened: as §1
[9] = test system: Staphylococcus aureus; test: Antibacterial activity against Staphylococcus aureus 503; assay type: functional
[10] = Compound was evaluated for its relative half life of hydrolysis to meropenem by partially purified porcine renal dihydropeptidase-I (DHP-I); assay type: functional; settings: Sus scrofa
[11] = test system: Staphylococcus aureus; test: Antibacterial activity against Staphylococcus aureus 285; assay type: functional
[12] = test system: Staphylococcus aureus; test: Antibacterial activity against Staphylococcus aureus SG 511; assay type: functional
[13] = test system: Streptococcus pyogenes; test: Antibacterial activity against Streptococcus pyogenes 308A; assay type: functional

Which MIC [1] does the source give for `CO/N=C1/CCN(C(=O)[C@@H]2C[C@H](SC3=C(C(=O)O)N4C(=O)[C@H]([C@@H](C)O)[C@H]4[C@H]3C)CN2)C1` here?
Its MIC is 0.049 µg/mL (≈ 0.108 µM).

What about the MIC [2] of the same compound?
The MIC was 0.049 µg/mL (≈ 0.108 µM).

What about the MIC [3] of the same compound?
The MIC was 0.391 µg/mL (≈ 0.864 µM).

And the MIC [4]?
The MIC was 3.12 µg/mL (≈ 6.91 µM).

What about the MIC [5] of the same compound?
Its MIC is 0.049 µg/mL (≈ 0.108 µM).

And the MIC [6]?
Its MIC is 0.781 µg/mL (≈ 1.73 µM).

And the MIC [7]?
The MIC was 0.049 µg/mL (≈ 0.108 µM).

What about the MIC [8] of the same compound?
Its MIC is 0.098 µg/mL (≈ 0.217 µM).

What does the source list for `C[C@@H](O)[C@H]1C(=O)N2C(C(=O)O)=C(S[C@@H]3CN[C@H](C(=O)N4C/C(=N\O)C(C(=O)O)C4)C3)[C@H](C)[C@H]12` (some centres not stated)?
MIC [1]: 0.049 µg/mL (≈ 0.102 µM); MIC [9]: 0.098 µg/mL (≈ 0.203 µM); MIC [2]: 0.013 µg/mL (≈ 0.0269 µM); MIC [3]: 0.391 µg/mL (≈ 0.81 µM); relative t1/2 (DHP-I hydrolysis vs meropenem) [10]: 0.54; MIC [4]: 0.391 µg/mL (≈ 0.81 µM); MIC [11]: 0.195 µg/mL (≈ 0.404 µM); MIC [5]: 0.025 µg/mL (≈ 0.0518 µM); MIC [12]: 0.098 µg/mL (≈ 0.203 µM); MIC [6]: 0.195 µg/mL (≈ 0.404 µM); MIC [13]: 0.013 µg/mL (≈ 0.0269 µM); MIC [7]: 0.025 µg/mL (≈ 0.0518 µM); MIC [8]: 0.049 µg/mL (≈ 0.102 µM)

For `CO/N=C1\CN(C(=O)[C@@H]2C[C@H](SC3=C(C(=O)O)N4C(=O)[C@H]([C@@H](C)O)[C@H]4[C@H]3C)CN2)CC1CN` (some centres not stated), which MIC [1] is on record?
The MIC was 0.098 µg/mL (≈ 0.203 µM).

And the MIC [9]?
The MIC was 0.049 µg/mL (≈ 0.102 µM).

What about the MIC [2] of the same compound?
Its MIC is 0.025 µg/mL (≈ 0.0519 µM).

What about the MIC [3] of the same compound?
The MIC was 0.391 µg/mL (≈ 0.812 µM).

And the relative t1/2 (DHP-I hydrolysis vs meropenem) [10]?
The relative t1/2 (DHP-I hydrolysis vs meropenem) was 0.25.

What about the MIC [4] of the same compound?
Its MIC is 0.195 µg/mL (≈ 0.405 µM).

And the MIC [11]?
The MIC was 0.195 µg/mL (≈ 0.405 µM).

And the MIC [5]?
The MIC was 0.049 µg/mL (≈ 0.102 µM).

What about the MIC [12] of the same compound?
The MIC was 0.098 µg/mL (≈ 0.203 µM).

What about the MIC [6] of the same compound?
The MIC was 0.098 µg/mL (≈ 0.203 µM).

What about the MIC [13] of the same compound?
Its MIC is 0.004 µg/mL (≈ 0.00831 µM).

And the MIC [7]?
The MIC was 0.025 µg/mL (≈ 0.0519 µM).

What about the MIC [8] of the same compound?
The MIC was 0.098 µg/mL (≈ 0.203 µM).

With `CCOC(=O)C1CN(C(=O)[C@@H]2C[C@H](SC3=C(C(=O)O)N4C(=O)[C@H]([C@@H](C)O)[C@H]4[C@H]3C)CN2)C/C1=N\O` (some centres not stated) as the compound, how does the MIC [1] read?
The MIC was 0.049 µg/mL (≈ 0.096 µM).

What about the MIC [9] of the same compound?
Its MIC is 0.195 µg/mL (≈ 0.382 µM).

And the MIC [2]?
Its MIC is 0.013 µg/mL (≈ 0.0255 µM).

What about the MIC [3] of the same compound?
Its MIC is 6.25 µg/mL (≈ 12.2 µM).

And the relative t1/2 (DHP-I hydrolysis vs meropenem) [10]?
Its relative t1/2 (DHP-I hydrolysis vs meropenem) is 0.26.

And the MIC [4]?
Its MIC is 3.12 µg/mL (≈ 6.12 µM).

What about the MIC [11] of the same compound?
Its MIC is 0.391 µg/mL (≈ 0.766 µM).

And the MIC [5]?
The MIC was 0.049 µg/mL (≈ 0.096 µM).

And the MIC [12]?
Its MIC is 0.195 µg/mL (≈ 0.382 µM).

What about the MIC [6] of the same compound?
The MIC was 0.391 µg/mL (≈ 0.766 µM).

What about the MIC [13] of the same compound?
The MIC was 0.013 µg/mL (≈ 0.0255 µM).

And the MIC [7]?
The MIC was 0.025 µg/mL (≈ 0.049 µM).

And the MIC [8]?
Its MIC is 0.049 µg/mL (≈ 0.096 µM).
